Shown are actives, neighbours in structure and some others; about 4.5% of the full set was active somewhere.
p97 ATPase inh: blocks human p97 ATPase activity. P55072. actives 0.42% (n = 220,000). AID 1481. recombinant p97 ATPase, Kinase-Glo ATP luminescence, 3 h. inhibition, % at 8 µM; in the data active = inhibition above about 15%;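 also: 0% = DMSO vehicle and 100% = wells lacking enzyme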
Target sequence (P55072 whole entry, looked up): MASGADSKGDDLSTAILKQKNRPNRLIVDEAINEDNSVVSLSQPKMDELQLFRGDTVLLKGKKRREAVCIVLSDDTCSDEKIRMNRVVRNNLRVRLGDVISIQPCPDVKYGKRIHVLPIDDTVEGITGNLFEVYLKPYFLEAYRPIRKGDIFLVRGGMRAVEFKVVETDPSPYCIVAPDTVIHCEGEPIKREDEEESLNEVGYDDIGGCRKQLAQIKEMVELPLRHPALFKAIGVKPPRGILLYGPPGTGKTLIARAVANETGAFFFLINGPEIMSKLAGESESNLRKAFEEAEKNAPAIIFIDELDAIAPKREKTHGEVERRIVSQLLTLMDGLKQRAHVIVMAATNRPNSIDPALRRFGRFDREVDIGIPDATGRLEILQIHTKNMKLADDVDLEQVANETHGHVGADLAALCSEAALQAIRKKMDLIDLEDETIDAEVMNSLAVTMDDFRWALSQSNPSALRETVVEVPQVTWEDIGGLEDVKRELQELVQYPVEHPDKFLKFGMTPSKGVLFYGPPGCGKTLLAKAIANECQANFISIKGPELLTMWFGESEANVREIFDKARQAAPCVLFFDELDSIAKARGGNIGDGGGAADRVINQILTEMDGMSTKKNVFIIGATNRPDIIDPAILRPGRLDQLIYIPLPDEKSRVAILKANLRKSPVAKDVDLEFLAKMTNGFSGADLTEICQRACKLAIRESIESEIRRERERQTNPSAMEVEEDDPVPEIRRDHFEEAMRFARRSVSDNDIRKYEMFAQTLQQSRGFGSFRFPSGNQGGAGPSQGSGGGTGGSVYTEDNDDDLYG
PfM18AAP inh: blocks P. falciparum M18 aspartyl aminopeptidase | recombinant PfM18AAP, H-Glu-NHMec fluorogenic cleavage | inhibition, % at 7.35 µM | actives 1.2% (n = 290,000);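 active = inhibition above the campaign mean inhibition over all tested compounds plus 3 SD, cut at about 28% in these data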;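 also: 0% = plate median of test compound wells and 100% = 2 mM ZnCl2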
UPR XBP1 act: adaptive UPR (XBP1) activation; AID 463104; activation, % at 20 µM; actives 0.33% (n = 330,000); CHO-XBP1 luciferase reporter, IRE1-XBP1 UPR activation, luminescence; percent of tunicamycin response, DMSO as zero;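 active = versus positive control, 20 µM dose yields 30% or more activation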;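 also: 100% = tunicamycin at 10 µg/mL and 0% = DMSO only wells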
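Material: CHO cell line with stable XBP1 luciferase reporter; schedule: 16-18 h cell attachment at 37 °C, then 6 h compound exposure; signal: glow luminescence from Steady-Glo reagent; medium: serum-containing F12 medium, 10% FBS; benchmarks: tunicamycin 10 µg/mL and vehicle-only wells; read-out: percent activation relative to tunicamycin reference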
NS3 helicase inh: HCV NS3 helicase inhibition; NS3 helicase DNA unwinding, Cy5 molecular beacon fluorescence; inhibition, % at 10.9 µM; actives 0.56% (n = 290,000);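 active = inhibition above the mean of all tested compounds plus 3 SD, set per campaign, cut at about 35% in these data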;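 also: 0% = DMSO wells and 100% = thioflavine S control wells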
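System: NS3 helicase fragment of HCV / Schedule: 1 h at 25 °C / Control set: DMSO alone as 0% and 110 µM thioflavine S as 100% / Reagent: Cy5/quencher beacon DNA duplex and ATP to start / Technique: Cy5 fluorescence / Replication: singlicate / Evaluation: % inhibition of end-to-start signal ratio versus controls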
CHOP inhibitor: blocks CHOP induction under ER stress; CHO-K1 CHOP-promoter luciferase, tunicamycin-induced, 15-18 h; inhibition, % at 10 µM; actives 3.8% (n = 220,000);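 active = compounds that reduced the stress-induced luciferase reporter signal by more than about 70% of percent inhibition, limit read from the data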;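 also: 0% = tunicamycin plus vehicle and 100% = wells without tunicamycin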
CHOP UPR activ: activators of apoptotic arm of unfolded protein response (CHOP) | CHO-CHOP luciferase reporter, UPR activation, luminescence; percent of tunicamycin response over DMSO baseline | activation, % at 10 µM | actives 0.34% (n = 330,000) | AID 449763;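 active = at 10 µM dose, activation of 40% or more, normalized to positive control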;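 also: 100% = tunicamycin at 10 µg/mL and 0% = DMSO alone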
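Assay system: CHO cells with stable CHOP pathway luciferase reporter; Buffer or medium: F12 plus 10% serum; Times: 16-18 h cell attachment, then 6 h compound exposure, 37 °C; Signal: luciferase luminescence; Read-out basis: percent activation relative to tunicamycin control; Control set: tunicamycin high control, DMSO low control.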
Starred values were filed as active, the others as inactive; · = not tested or not shown.

SMILES | p97 ATPase inh | PfM18AAP inh | UPR XBP1 act | NS3 helicase inh | CHOP inhibitor | CHOP UPR activ
CCOC(=O)C1CCCN(C2=NC(=O)/C(=C/c3ccc(OC)cc3OC)S2)C1 (stereo unspecified) | · | 28.2* | 10.0 | -9.1 | · | 2.1
O=C(CCNS(=O)(=O)c1ccccc1)OCC(=O)c1ccc(Br)cc1 | · | · | -3.5 | · | · | 1.0
Clc1ccsc1-c1ccc2ccccc2n1 | 0.7 | -7.3 | 0.9 | 1.6 | 89.5* | 7.7
O=C(CSc1nnc(SCc2ccc(Cl)cc2)s1)N/N=C/c1c[nH]c2ccccc12 | 6.4 | 5.4 | · | -9.4 | 91.6* | ·
COc1cc(C2c3sc(=O)[nH]c3SC3C(=O)N(c4ccc(Br)cc4)C(=O)C32)ccc1O (stereo unspecified) | 9.5 | 28.1* | -0.7 | 16.3 | -9.5 | 0.9
Cc1ccc(Nc2nc(CSc3nnc(-c4cccs4)o3)cs2)cc1 | 0.1 | 0.8 | 2.8 | -14.9 | 85.8* | 4.8
CCN(CC)C(=O)c1sc(NC(=O)Cc2cccs2)c(C#N)c1C | 2.3 | 6.7 | 2.5 | -2.8 | 24.7 | -0.5
O=C(c1cc(-c2cccc(O)c2)on1)N1CCN(C(c2ccccc2)c2ccccc2)CC1 | 6.3 | 2.9 | 1.8 | 13.1 | 78.0* | 9.4
CCOC(=O)c1ccc(NC(=O)Nc2ccc3c4c(cccc24)C(=O)N3CC)cc1 | 1.8 | 0.5 | 6.7 | 2.2 | 82.8* | 1.9
CC(C)(C)n1nc(-c2ccc(Cl)cc2)c2c(N)ncnc21 | -6.5 | -2.5 | 16.9 | 1.7 | 84.3* | -1.1
C=CC[n+]1c(-c2ccc(OCC)cc2)csc1NNC(=O)Nc1ccccc1 | 0.5 | 20.6 | -2.1 | -3.6 | 72.5* | 1.3
O=C(O)c1ccc(/C=N/NC(=O)c2cc3c(ccc4ccccc43)o2)cc1 | · | 5.7 | -1.0 | 9.1 | · | 0.6
O=C(CSc1nnc(-c2ccccc2)c(-c2ccccc2)n1)N1CCOCC1 | -10.1 | 3.3 | -4.3 | 4.4 | 72.4* | -2.2
Cc1ccc([N+](=O)[O-])cc1-c1ccc(/C=N/NC(=O)c2cc3c(ccc4ccccc43)o2)o1 | -4.4 | 3.7 | -2.8 | 17.8 | 21.6 | 2.1
O=C(c1ccco1)N1C(=O)c2cccc3c(S(=O)(=O)N4CCCC4)ccc1c23 | -2.4 | 3.3 | 2.2 | 2.9 | 74.2* | -0.3
CN1C(=O)Cc2cc(S(=O)(=O)Nc3ccc(N4CCOCC4)cc3)ccc21 | · | 7.7 | -6.6 | 3.6 | · | -0.1
O=C(COC(=O)c1ccc(O)cc1)Nc1cc(S(=O)(=O)N2CCOCC2)ccc1Cl | · | · | 1.2 | · | · | -1.2
CC(C)OC(=O)CC(=O)CSc1nc2c(cc1C#N)CCCC2 | 6.0 | 10.0 | -2.0 | 1.9 | 80.1* | 0.9
O=C(CN1C(=O)/C(=C/c2ccccc2F)Oc2ccccc21)N1CCN(c2ccccn2)CC1 | 4.2 | -6.3 | 3.5 | -7.3 | 86.0* | 3.5
c1ccc2c(c1)OCC(CNc1ncnc3sccc13)O2 (stereo unspecified) | -3.5 | -8.1 | · | 1.5 | 79.2* | ·
CCOc1ccc(N2C(=O)CC(SC(=NC)Nc3ccc4c(c3)OCO4)C2=O)cc1 (stereo unspecified) | 1.2 | -10.7 | -2.4 | -2.9 | 73.2* | -3.8
Oc1c(Br)cc(Br)cc1CNc1ccccn1 | 5.2 | 0.5 | -4.3 | -19.9 | 28.1 | 4.5
Cc1ccc(C(=O)OC(C)C(=O)NC2CCCCC2C)cc1S(=O)(=O)N1CCCCC1 (stereo unspecified) | · | 0.6 | -8.6 | -1.2 | · | 0.5
O=C(NNc1c2ccccc2nc2ccccc12)c1cccc(O)c1 | 5.3 | 7.6 | 0.3 | 12.8 | 17.0 | 0.4
CC(C)CC(=O)CN1C(=O)C2(OCCO2)c2ccccc21 | -4.1 | -7.4 | -1.1 | 1.1 | 74.5* | -1.5
C[n+]1c2n(c3ccccc31)N=C(c1cc(C(C)(C)C)c(O)c(C(C)(C)C)c1)CS2 | 7.0 | 4.3 | 3.7 | -42.9 | 72.8* | 7.4
CCCCc1nn(-c2cc(Cl)ccc2OC)c2c1C(=O)CC(C)(C)C2 | -14.5 | 2.1 | -1.6 | -2.1 | 81.4* | 3.6
Cc1oc(-c2ccc3c(c2)OCCO3)cc1C(=O)NCC(=O)O | 0.7 | 10.6 | -1.1 | 4.3 | 29.9 | 4.1

From PubChem BioAssay
